Published values of several laboratories.
pIC50: −log10 of the molar value.
Cell line: MDA-MB-231
Observed: cell growth or viability

`Cc1cc(NS(=O)(=O)c2ccc(NC(=O)/C(C#N)=C/c3ccc(N4CCCCC4)cc3)cc2)no1` gave a pIC50 of 4.70 (MTT; 48 h).
With `Nc1nc2cc(CC[C@H]3C[C@@H](n4ccc5c(N)ncnc54)[C@H](O)[C@@H]3O)ccc2cc1Br` the pIC50 was < 4.00 (CCK-8; 72 h).
`COc1cc([C@@H]2c3cc4c(cc3[C@@H](O[C@@H]3O[C@@H]5CO[C@@H](C)O[C@H]5[C@H](O)[C@H]3O)[C@H]3COC(=O)[C@H]23)OCO4)cc(OC)c1O` has a pIC50 of 5.48 (SRB; 72 h).
The pIC50 of `O=C(Nc1ccc(Oc2nc3ccccc3n3cnnc23)cc1)Nc1cccc(Cl)c1` is reported as 4.47 (MTT; 24 h).
With `Cc1ccc(S(=O)(=O)n2cc(/C=N/NC(=O)Cc3ccccc3C(F)(F)F)c3ccccc32)cc1` the pIC50 was 4.70 (MTT; 48 h).
The pIC50 of `COc1cc([C@@H]2c3cc4c(cc3[C@@H](O[C@@H]3O[C@@H]5CO[C@@H](C)O[C@H]5[C@H](O)[C@H]3O)[C@H]3COC(=O)[C@H]23)OCO4)cc(OC)c1O` is reported as 5.67 (ATP luminescence; 48 h).
For `COc1ccc(-n2cc(CNC(=O)[C@@]3(C)[C@H](O)CC[C@@]4(C)[C@H]3CC[C@]3(C)[C@@H]4C(=O)C=C4[C@@H]5[C@@H](C)[C@H](C)CC[C@]5(C)CC[C@]43C)nn2)cc1`, the pIC50 was 4.12 (MTT; 24 h).
`CCCc1cc2cc(-n3nc(C)c4c3CC(C)(C)CC4=O)cc(N3CCC(O)CC3)c2c(=O)[nH]1` gave a pIC50 of 5.42 (MTS).
`O=C1Nc2ccccc2/C1=N/N=C/c1cccc([N+](=O)[O-])c1` gave an IC50 of 21.1 µg/mL (MTT; 48 h).
With `COc1cccc2c1C(=O)c1c(O)c3c(c(O)c1C2=O)C[C@@](O)(C(=O)CO)C[C@@H]3O[C@H]1C[C@H](N)[C@H](O)[C@H](C)O1` the pIC50 was 6.74 (SRB).
The pIC50 of `CNC(=S)N/N=C/c1cccc2cc3ccccc3nc12` is reported as 4.72 (MTT; 48 h).
For `COc1ccccc1/C=N/N=C1\C(=O)Nc2ccccc21`, the IC50 was 26.3 µg/mL (MTT; 48 h).
`Nc1ccn([C@@H]2O[C@H](CO)[C@@H](O)C2(F)F)c(=O)n1` has an IC50 of 7.1 µg/mL (MTT; 24 h).
For `O=C(Nc1ccccc1)Nc1ccc(Oc2nc3ccccc3n3cnnc23)cc1`, the pIC50 was < 4.17 (MTT; 24 h).
`O=c1[nH]cc(F)c(=O)[nH]1` has a pIC50 of 4.91 (MTT; 48 h).
`C[C@H]1[C@H](C)CC[C@]2(C(=O)O)CC[C@]3(C)C(=CC[C@@H]4[C@@]5(C)CC[C@H](O)C(C)(C)[C@@H]5CC[C@]43C)[C@H]12` gave a pIC50 of 4.82 (MTT; 24 h).
The pIC50 of `Cc1ccc(S(=O)(=O)n2cc(/C=N/NC(=O)Cc3ccc(F)cc3F)c3ccccc32)cc1` is reported as 4.58 (MTT; 48 h).
With `CC1CCC(C(C)C)C(OC2=C(Cl)C(=O)c3ccccc3C2=O)C1` (stereo not drawn) the IC50 was 5 µg/mL (MTT; 24 h).
`Cc1ccc(S(=O)(=O)n2cc(/C=N/NC(=O)c3ccccc3C)c3ccccc32)cc1` has a pIC50 of 4.57 (MTT; 48 h).
`COc1cc([C@@H]2c3cc4c(cc3[C@@H](O[C@@H]3O[C@@H]5CO[C@@H](C)O[C@H]5[C@H](O)[C@H]3O)[C@H]3COC(=O)[C@H]23)OCO4)cc(OC)c1O` gave a pIC50 of 4.67 (MTT; 48 h).
For `Cc1ccc(S(=O)(=O)n2cc(/C=N/NC(=O)c3cc4ccccc4cc3O)c3ccccc32)cc1`, the pIC50 was 4.79 (MTT; 48 h).
`Cc1sc2c(c1C)C(c1ccc(Cl)cc1)=N[C@@H](CC(=O)NCCCCNC(=O)COc1cccc3c1C(=O)N(C1CCC(=O)NC1=O)C3=O)c1nnc(C)n1-2` (stereo partly drawn) gave a pIC50 of 5.94 (CCK-8; 72 h).
The pIC50 of `CO[C@H]1[C@H](O[C@H]([C@H]2O[C@@H](n3ccc(=O)[nH]c3=O)[C@H](O)[C@@H]2O)[C@H](NCCCNC(=O)[C@@H](NC(=O)[C@@H](NC(=O)N[C@H](C(=O)O)C(C)C)[C@@H]2CCN=C(N)N2)[C@@H](O)C(C)C)C(=O)O)O[C@H](CN)[C@H]1O` is reported as < 4.46 (WST-1).
`COc1ccccc1-n1cc(CNC(=O)[C@@]2(C)[C@H](O)CC[C@@]3(C)[C@H]2CC[C@]2(C)[C@@H]3C(=O)C[C@@H]3[C@@H]4[C@@H](C)[C@H](C)CC[C@]4(C)CC[C@]32C)nn1` has a pIC50 of 4.15 (MTT; 24 h).
`Cc1ccc(S(=O)(=O)n2cc(/C=N/NC(=O)c3ccc(C)c(F)c3)c3ccccc32)cc1` gave a pIC50 of 4.67 (MTT; 48 h).
For `Cc1cc(NS(=O)(=O)c2ccc(NC(=O)/C(C#N)=C/c3cccnc3)cc2)no1`, the pIC50 was 3.73 (MTT; 48 h).
With `Fc1ccc(NC(=S)N/N=C/c2cccc3cc4ccccc4nc23)cc1` the pIC50 was < 4.30 (MTT; 48 h).
For `Cc1ccc(S(=O)(=O)n2cc(/C=N/NC(=O)c3ccc(C(F)(F)F)cc3)c3ccccc32)cc1`, the pIC50 was 4.72 (MTT; 48 h).
With `C=CCn1c(=O)c2cnc(Nc3ccc(N4CCN(C)CC4)cc3)nc2n1-c1ccc2c(n1)[C@@](O)(CC)CC2` the pIC50 was 6.20 (ATP luminescence; 72 h).
`C[C@H]1[C@H](C)CC[C@]2(C)CC[C@]3(C)C(=CC(=O)[C@@H]4[C@@]5(C)CC[C@@H](O)[C@](C)(C(=O)NCc6cn(-c7ccc(F)cc7)nn6)[C@@H]5CC[C@]43C)[C@H]12` gave a pIC50 of 4.15 (MTT; 24 h).
`CC(C)=CCc1ncc(/C=C2\NC(=O)[C@H](C(C)C)NC2=O)[nH]1` gave a pIC50 of < 4.82 (SRB).
For `COc1cccc(NC(=S)N/N=C/c2cccc3cc4ccccc4nc23)c1`, the pIC50 was < 4.30 (MTT; 48 h).
With `C[C@H]1[C@H](C)CC[C@]2(C)CC[C@]3(C)C(=CC(=O)[C@@H]4[C@@]5(C)CC[C@@H](O)[C@](C)(C(=O)NCc6cn(-c7ccccc7C(F)(F)F)nn6)[C@@H]5CC[C@]43C)[C@H]12` the pIC50 was 4.16 (MTT; 24 h).
`Cc1ccc(S(=O)(=O)n2cc(/C=N/NC(=O)c3ccc(Br)cc3)c3ccccc32)cc1` gave a pIC50 of 4.65 (MTT; 48 h).
The pIC50 of `S=C(N/N=C/c1cccc2cc3ccccc3nc12)Nc1ccccc1` is reported as < 4.30 (MTT; 48 h).
For `COc1cccc2c1C(=O)c1c(O)c3c(c(O)c1C2=O)C[C@@](O)(C(=O)CO)C[C@@H]3O[C@H]1C[C@H](N)[C@H](O)[C@H](C)O1`, the IC50 was 7.19 µg/mL (MTT; 24 h).
